A selection: hits, their analogues and other compounds. The true share with any hit is near 1.3%.
Xi reactivation: activators of inactive X chromosome reactivation, primary screen, imaging, XiGFP fibroblasts, GFP high-content imaging, set 2; XiGFP mouse fibroblasts, % GFP-positive cells imaging, 3 d; cells co-treated with 5-aza-dC sensitizer; scaled so ellipticine positive control = 100%; activation, % at 7.58 µM; 0.055% of 360,000 active; AID 743238, 2013;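 active = mean normalized replicate activation at least 10% and every replicate at or above 10%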;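 note: 0% = median of on-plate neutral control wells and 100% = ellipticine 6 µM median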
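Assay system – SV40-immortalized XiGFP fibroblast cells, line 68-5-11 · Buffer or medium – DMEM supplemented with 5-aza-dC as sensitizing agent · Dosing – one concentration, pinned · Benchmarks – positive control ellipticine, 6 µM final · Times – 3 days compound exposure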
CSN deneddyl inh: inhibitors of CSN-mediated cullin deneddylation, primary screen, biochemical, fluorescence polarization, uHTS; COP9 signalosome complex subunit 5 (Homo sapiens), Q92905; Purified CSN, SCF-Nedd8-OG deneddylation; inhibition, % at 12.5 µM; 0.38% of 360,000 active; AID 651999, 2013;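 active = pattern-corrected inhibition above about 35%, with an unprinted fluorescence ratio check between 0.5 and 1.5, limit read from the data, passing the limit was not always enough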;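 note: 0% = enzyme with substrate and 100% = substrate without enzyme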
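Test system: purified human Csn5 enzyme expressed in HEK293T cells. Amount: 0.24 nM enzyme. Reagent: SCFSkp2-Nedd8OG substrate at 10 nM final. Schedule: 90 min incubation of compound, enzyme and substrate at room temperature. Detection: fluorescence polarization. Read-out: % inhibition of substrate cleavage by Csn5.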
Rpn11 inh: Rpn11 (PSMD14) deubiquitinase inhibitors, primary screen, biochemical, fluorescence polarization, uHTS | 26S proteasome non-ATPase regulatory subunit 14 (Homo sapiens), O00487 | human 26S proteasome, Ub4-pepOG fluorescence polarization; 20S core pre-blocked with epoxomicin | inhibition, % at 20 µM | 0.59% of 360,000 active;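 active = inhibition at 20 µM, scaled to each plate's controls, above about 33%, limit read from the data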
TPT1 inhibitor: Candida albicans TPT1 enzyme inhibitors, primary screen, biochemical, fluorescence polarization | tRNA 2'-phosphotransferase TPT1 (Candida albicans SC5314) | recombinant caTPT1, FP RNA substrate dephosphorylation | inhibition, % at 5 µM | 0.81% of 300,000 active | AID 1962, 2009;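 active = inhibition above the mean of all tested compounds plus 3 SD, set per screening campaign, cut at about 24% in these data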;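 note: plate controls were DMSO alone for no effect and ferristatin control at 100 nM for full effect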
HNF4A DNA FP: change in binding of human HNF4A to DNA, primary screen, biochemical, fluorescence polarization, FITC-DNA; Hepatocyte nuclear factor 4-alpha (Homo sapiens), P41235; 1 h; activity change, % at 10 µM; 0.3% of 360,000 active; AID 1224865, 2016; in the data active = activity change above about 30%, passing the limit was not always enough
Target sequence (P41235 whole entry, looked up): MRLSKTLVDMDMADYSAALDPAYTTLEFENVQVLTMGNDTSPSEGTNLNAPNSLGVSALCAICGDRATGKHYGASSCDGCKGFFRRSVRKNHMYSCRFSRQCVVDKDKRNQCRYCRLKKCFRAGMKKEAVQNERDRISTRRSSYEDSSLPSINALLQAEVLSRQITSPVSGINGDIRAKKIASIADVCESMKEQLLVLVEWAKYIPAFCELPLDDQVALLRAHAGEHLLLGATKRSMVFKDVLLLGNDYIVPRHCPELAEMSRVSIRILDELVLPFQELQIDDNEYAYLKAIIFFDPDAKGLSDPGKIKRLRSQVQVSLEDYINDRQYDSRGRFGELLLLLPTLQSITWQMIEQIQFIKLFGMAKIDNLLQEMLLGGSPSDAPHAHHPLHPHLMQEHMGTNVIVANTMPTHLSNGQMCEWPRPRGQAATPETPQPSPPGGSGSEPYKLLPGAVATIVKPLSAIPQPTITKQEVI
aDG glyco act: activators of alpha-DG glycosylation, primary screen, uHTS, Pro5-aDG cells, AlphaScreen; 0.22% of 360,000 active; alpha-DG glycosylation AlphaScreen (IIH6); 0% Pro5, 100% B10-LARGE cell signal; activation, % at 10 µM;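 active = activation of at least 8% versus controls, or a plate z-score of at least 8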;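 note: Pro5 are CHO cells carrying HIG-tagged alpha-DG that lacks glycosylation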
Rpn11 inh conf: Rpn11 (PSMD14) deubiquitinase inhibitors, confirmation, biochemical, fluorescence polarization, single concentration; inhibition, % at 20 µM; shares compounds with Rpn11 inh; 29% of 1,900 active; purified human 26S proteasome, Ub4-pepOG fluorescence polarization; proteasome pretreated with epoxomicin; AID 602318, 2012
MMP-2 inh: MMP-2 enzyme inhibition, confirmation, counter-screen for RPN11 inhibitor project, biochemical, fluorescence, single concentration; shares compounds with Rpn11 inh; AID 602330, 2012; recombinant MMP-2, FRET peptide cleavage fluorescence; inhibition, % at 20 µM; 4% of 1,900 active;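 note: human MMP-2 activated beforehand with APMA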
Thrombin inh: bovine thrombin protease inhibition, confirmation, counter-screen for Rpn11 inhibitor project, biochemical, fluorescence polarization, single concentration; inhibition, % at 20 µM; 13% of 1,900 active; AID 602333, 2012; bovine thrombin cleavage of Ub4-pepOG; shares compounds with Rpn11 inh;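 active = mean inhibition at least 40% at 20 µM, or signal 3 deviations below plate average, so some actives read negative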;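 note: plate controls were thrombin with DMSO for no effect and buffer wells lacking thrombin for full effect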
The depositor's hits bear a star. Cut-off read from the data, not from the text of the source, unless noted: active = inhibition above about 40%; inactive = the rest.

`COc1ccc2c3c([nH]c2c1)[C@@H](CO)N(C(C)=O)CC31CN(Cc2cc(-c3ccccc3)on2)C1` gave Xi reactivation 0.
CSc1nc2ccc(NS(=O)(=O)c3ccc(Br)s3)cc2s1 was read as Xi reactivation 0, CSN deneddyl inh 0, Rpn11 inh -1, TPT1 inhibitor 2, HNF4A DNA FP -2 and aDG glyco act 0.
For c1ccc2cc(N3CCCCC3)ccc2c1 the results were Xi reactivation 0, CSN deneddyl inh 2, Rpn11 inh -7, HNF4A DNA FP 2 and aDG glyco act 0.
`CCOc1ccccc1NS(=O)(=O)c1cn(C)nc1C` gave Xi reactivation 0, CSN deneddyl inh -3, Rpn11 inh 32*, TPT1 inhibitor -2, HNF4A DNA FP -47, aDG glyco act 0, Rpn11 inh conf -11, MMP-2 inh -4 and Thrombin inh 1.
For Cc1noc(/C=C/c2ccco2)c1S(=O)(=O)N1CCC(C(=O)NC(C)c2ccccc2)CC1 (stereo unspecified) the results were Xi reactivation 0, CSN deneddyl inh 5, Rpn11 inh 52*, TPT1 inhibitor 5, HNF4A DNA FP 21, aDG glyco act 0, Rpn11 inh conf 0, MMP-2 inh -37 and Thrombin inh -2.
For Cc1nnc(-c2cccc(Br)c2)c2cn(-c3ccccc3Cl)nc12 the results were CSN deneddyl inh 15, Rpn11 inh 76*, TPT1 inhibitor -1, HNF4A DNA FP 33, aDG glyco act 0, Rpn11 inh conf 26, MMP-2 inh -8 and Thrombin inh 26.
For O=S(=O)(Nc1ccc(N2CCCCC2)cc1)c1cccs1 the results were CSN deneddyl inh 0, Rpn11 inh 6, TPT1 inhibitor 0, HNF4A DNA FP -1 and aDG glyco act 0.
Cc1ccc(NC(=O)Nc2ccc3c(c2)N(C)C(=O)CS3)nc1 was read as CSN deneddyl inh 7, Rpn11 inh 18, TPT1 inhibitor 2, HNF4A DNA FP 12 and aDG glyco act 0.
`O=C(CN1CCCCC1)Nc1ccc(N2CCCCCC2)cc1` gave Xi reactivation 0, CSN deneddyl inh -3, Rpn11 inh 88*, TPT1 inhibitor 0, HNF4A DNA FP 72*, aDG glyco act 0, Rpn11 inh conf -5, MMP-2 inh -35 and Thrombin inh -5.
Screening CO[C@H]1CN(C)C(=O)c2cc(NC(=O)Nc3ccccc3F)ccc2OC[C@@H](C)N(Cc2ccccc2C(=O)O)C[C@H]1C returned Xi reactivation 0.
O=C(Nc1ccc(N2CCCC2)cc1)c1cc(Cl)ccc1Cl was read as Xi reactivation 0, CSN deneddyl inh 23, Rpn11 inh 77*, TPT1 inhibitor 3, HNF4A DNA FP 14, aDG glyco act 0, Rpn11 inh conf 3, MMP-2 inh -11 and Thrombin inh -10.
